# Measurements of several laboratories.
# Lines come from different studies, so protocols differ.
# Target: Serine/threonine-protein kinase RIO1 (RIOK1, Homo sapiens, UniProt Q9BRS2)
# One construct used (Q9BRS2 1-568): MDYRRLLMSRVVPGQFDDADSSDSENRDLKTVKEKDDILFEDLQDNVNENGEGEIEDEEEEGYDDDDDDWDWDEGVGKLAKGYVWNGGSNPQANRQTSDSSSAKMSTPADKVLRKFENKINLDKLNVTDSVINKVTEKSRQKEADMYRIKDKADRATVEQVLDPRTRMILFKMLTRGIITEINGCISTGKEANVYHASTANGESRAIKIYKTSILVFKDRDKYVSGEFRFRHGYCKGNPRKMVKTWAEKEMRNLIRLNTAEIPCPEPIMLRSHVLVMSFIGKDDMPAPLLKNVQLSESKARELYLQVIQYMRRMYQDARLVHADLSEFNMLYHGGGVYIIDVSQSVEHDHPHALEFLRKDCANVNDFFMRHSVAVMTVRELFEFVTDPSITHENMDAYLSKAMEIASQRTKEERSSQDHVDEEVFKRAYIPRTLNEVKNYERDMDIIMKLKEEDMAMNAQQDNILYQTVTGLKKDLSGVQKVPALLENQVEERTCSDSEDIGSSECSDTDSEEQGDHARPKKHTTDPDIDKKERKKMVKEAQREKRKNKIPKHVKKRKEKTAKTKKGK
Structure (SMILES),test,conditions,remaining binding [%]
Nc1ncc2c(n1)-c1c([nH]c3ccc(C#CC4CC4)cc13)CCCC2,"binding, competition with immobilised ligand",1 µM,80
O=C(c1ccc(Nc2ncc(Cl)c(-c3cc4ccccc4s3)n2)cc1)N1CCC(N2CCCC2)CC1,"binding, competition with immobilised ligand",1 µM,0
C=CC(=O)N1CCC(C(=O)NCC(=O)N2CCN(c3nc(-c4cnc(N)nc4C(F)F)nc(N4CCOCC4)n3)CC2)CC1,"binding, competition with immobilised ligand",1 µM,98
O=S(=O)(NC1CCC(c2cc(F)ccc2F)(S(=O)(=O)c2ccc(Cl)cc2)CC1)C(F)(F)F (stereo not shown),"cell-free assay, competition with immobilised ligand",1 µM,98
F[C@@H]1CCN(c2nccc(-c3cnn4ncccc34)n2)C1,binding,1 µM,93
CN(C)C(=O)Cn1cc(-c2nc(C3(c4ccc(-c5cnc(N)nc5)cc4)CC3)no2)cn1,"cell-free assay, competition with immobilised ligand",1 µM,100
COc1ncc2cc3ccccc3nc2c1C#N,"cell-free assay, competition with immobilised ligand",5 µM,93
COc1ccnn2ncc(-c3ccnc(N(C)C)n3)c12,binding,1 µM,100
N#Cc1ccc(Nc2ccc3[nH]c(=O)[nH]c3c2)c(Cl)c1,"cell-free assay, competition with immobilised ligand",1 µM,100
O=C(c1ccc(Nc2nccc(-c3cc4ccccc4s3)n2)cc1)N1CCC(N2CCCC2)CC1,"binding, competition with immobilised ligand",1 µM,0.1
COc1ccc2cc(OCC3(C(=O)O)CN(C(=O)c4ccc(F)cc4)C3)ccc2c1,"cell-free assay, competition with immobilised ligand",1 µM,100
COc1cnc(Nc2cccc(S(N)(=O)=O)c2)nc1N1CCN(c2ccccc2)CC1,"binding, competition with immobilised ligand",1 µM,73
N[C@@H]1CCN(c2nccc(-c3cnn4ncccc34)n2)C1,binding,1 µM,96
O=C(NCCCN1CCOCC1)c1ccc(Nc2nccc(-c3cc4ccccc4s3)n2)cc1,"binding, competition with immobilised ligand",1 µM,0.1
CCCOc1ccc([C@@H]2[C@@H](C(=O)O)[C@H](c3ccc4c(c3)OCO4)CN2CC(=O)Nc2c(CC)cccc2CC)cc1,"cell-free assay, competition with immobilised ligand",1 µM,100
C[C@H]1CCN(c2nccc(-c3cnn4ncccc34)n2)C1,binding,1 µM,62
O=C(NCC1CCOCC1)c1n[nH]cc1NC(=O)c1c(F)cccc1F,"binding, competition with immobilised ligand",1 µM,88
CN(C)c1ncc(F)c(-c2cnn3ncccc23)n1,binding,1 µM,100
Cn1nc(C(=O)NCc2ccc(C(=O)O)cc2)cc1-c1ccc2[nH]ccc2c1,"cell-free assay, competition with immobilised ligand",0.1 µM,76
C[C@@H](c1ccc(-n2cnc3c(N)ncnc32)cc1)N1CCc2nn(C)c(Cc3ccccc3)c2C1=O,"binding, competition with immobilised ligand",0.1 µM,69
c1cnn2ncc(-c3ccnc(N4CCC45COC5)n3)c2c1,binding,1 µM,36
COc1cnc(Nc2cccc(S(N)(=O)=O)c2)nc1N1CCN(c2ccccc2)C(=O)C1,"binding, competition with immobilised ligand",1 µM,49
